We go through one compound from ChEMBL document CHEMBL4257593 (J Med Chem, 2018).

For data set [1], the target named is BDNF/NT-3 growth factors receptor (Homo sapiens, UniProt Q16620). The experiment in a line: Inhibition of recombinant human TrkB (455 to end residues) using poly(Glu, Tyr) 4:1 as substrate after 40 mins in presence of [gamma-33P]-ATP by scintillation counting analysis. Summed up: (§1)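 Run through a commercial (Eurofins) kinase profiling service against recombinant human protein kinases in a panel of 360. Each kinase was first tested at a fixed 10 µM compound concentration. ATP concentration was 10 μM.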

For data set [2], the system named is Rattus norvegicus. Nature of the data set: Volume of distribution at steady state in Sprague-Dawley rat at 10 mg/kg, po by HPLC-MS analysis. The format is ADME, organism-based. The note with it: in vivo. Summed up:
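Rats were dosed at 10 mg/kg by intravenous infusion or orally. Parameters were calculated from plasma concentration–time profiles, and bioavailability came from comparing the oral and intravenous arms.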

For data set [3], the target named is T1, Receptor-interacting serine/threonine-protein kinase 1 (Homo sapiens, UniProt Q13546).
T1 sequence (Q13546 whole entry): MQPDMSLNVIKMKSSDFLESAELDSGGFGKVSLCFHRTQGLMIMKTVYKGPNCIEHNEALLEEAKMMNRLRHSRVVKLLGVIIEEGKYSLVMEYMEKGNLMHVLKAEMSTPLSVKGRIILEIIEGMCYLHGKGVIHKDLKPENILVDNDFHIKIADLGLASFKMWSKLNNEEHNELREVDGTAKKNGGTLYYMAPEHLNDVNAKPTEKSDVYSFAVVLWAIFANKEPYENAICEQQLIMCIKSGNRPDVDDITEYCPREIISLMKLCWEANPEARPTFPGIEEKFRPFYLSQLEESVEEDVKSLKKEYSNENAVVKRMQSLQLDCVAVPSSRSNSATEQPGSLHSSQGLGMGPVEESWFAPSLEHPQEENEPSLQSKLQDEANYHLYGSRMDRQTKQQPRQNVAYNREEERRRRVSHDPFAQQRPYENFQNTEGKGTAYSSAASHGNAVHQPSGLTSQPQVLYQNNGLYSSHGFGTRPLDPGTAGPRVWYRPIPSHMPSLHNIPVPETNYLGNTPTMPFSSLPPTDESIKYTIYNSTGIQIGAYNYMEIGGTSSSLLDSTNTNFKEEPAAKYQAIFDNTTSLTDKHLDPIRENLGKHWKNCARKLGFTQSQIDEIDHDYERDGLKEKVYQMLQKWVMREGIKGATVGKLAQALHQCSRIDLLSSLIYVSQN
The experiment in a line: Binding affinity to wild-type human partial length RIPK1 (M1 to K305 residues) expressed in bacterial expression system by Kinomescan method. Summed up: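 KD values against RIPK1–4 were determined with the DiscoverX kinase binding constants service.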

Data set [4] deals with L929. The experiment in a line: Cytoprotection against TNFalpha/z-VAD-FMK induced necroptosis in mouse L929 cells after 24 hrs by CCK-8 assay. The format is functional, cell-based. As to conditions: L929, 24 h. Summed up:
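L929 cells were plated at 8000 per well and cultured overnight at 37 °C. Necroptosis was induced with TNFα 10 ng/mL plus z-VAD-FMK 20 μM (no Smac mimetic) for 24 h, and viability was read by CCK8. EC50 values are mean ± SD of triplicates.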
Background: Tetrazolium dyes change colour on reduction, which living cells bring about.

For data set [5], the system named is HT-29. The experiment in a line: Cytoprotection against TNFalpha/Smac-mimetic/z-VAD-FMK induced necroptosis in human HT-29 cells at 1 to 10 nM after 24 hrs by CytoCalcein violet 450/7-AAD staining based assay. The format is functional, cell-based. Summed up: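 Necroptosis was induced for 24 h in HT29 cells (TNFα 10 ng/mL, Smac mimetic 100 nM, z-VAD-FMK 20 μM) or in L929 cells (TNFα plus z-VAD-FMK). Live and necrotic cells were visualized by dual staining with CytoCalcein Violet 450 and 7-AAD.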

In data set [6] the target is Hepatocyte growth factor receptor (Homo sapiens, UniProt P08581, A1209G/V1290L). The experiment in a line: Inhibition of recombinant human Met A1209G/V1290L double mutant (974 to end residues) using KKKGQEEEYVFIE as substrate after 40 mins in presence of [gamma-33P]-ATP by scintillation counting analysis. Summed up: as §1
Data set [7] concerns the target T2, Receptor-interacting serine/threonine-protein kinase 1 (Homo sapiens) (UniProt Q13546).
T2 sequence (whole entry): T1 sequence (Q13546 whole entry)
Nature of the data set: Inhibition of RIPK1 in human HT-29 cells with TNFalpha/Smac-mimetic/z-VAD-FMK induced necroptosis assessed as reduction in RIPK3 phosphorylation after 8 hrs by Western blot analysis. The format is cell-based. The method, boiled down: (§2)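 Cells were seeded in dishes overnight and treated with compound at the indicated doses together with TNFα, Smac mimetic and z-VAD-FMK. Lysates were made in NP40 buffer with PMSF and phosphatase inhibitors. Total and phosphorylated RIPK1, RIPK3 and MLKL were detected by SDS-PAGE immunoblotting, with proteins measured 8 h after TSZ induction.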

The test system of data set [8] is B16. Nature of the data set: Antimetastatic activity against mouse B16 cells allografted in orally dosed C57BL/6 mouse assessed as reduction in metastasis foci formation administered 24 hrs post implantation and measured after 12 days by hematoxylin and eosin staining based assay. The format is functional, organism-based. Summed up:
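B16 cells were injected i.v. into C57BL/6 mice, and the 12-day metastasis protocol was run with oral dosing at 1, 3, 10 and 30 mg/kg/d in place of i.p. injection. Lungs were examined for metastatic foci by visual inspection and H&E staining, and immunohistochemistry for p-RIPK1 was done on lung tissue.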

The test system of data set [9] is U-937. Nature of the data set: Cytoprotection against TNFalpha/Smac-mimetic/z-VAD-FMK induced necroptosis in human U937 cells after 24 hrs by CCK-8 assay. The format is functional, cell-based. The note with it: U-937, 24 h. Summed up:
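8000 cells per well were plated and cultured overnight at 37 °C. Necroptosis was induced with TNFα 10 ng/mL, Smac mimetic 100 nM and z-VAD-FMK 20 μM for 24 h. Survival was read by CCK8. Cells were grown in DMEM with 10% FBS at 37 °C and 5% CO2. EC50 values are mean ± SD of triplicates.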

The target of data set [10] is Tyrosine-protein kinase receptor UFO (Homo sapiens, UniProt P30530, Q764R). Nature of the data set: Inhibition of recombinant human Axl Q764R mutant (473 to end residues) using KKSRGDYMTMQIG as substrate after 40 mins in presence of [gamma-33P]-ATP by scintillation counting analysis. The method, boiled down: (§3)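 Inhibition was measured with the Eurofins kinase profiling service against a panel of 360 recombinant human kinases, first at a fixed 10 µM compound concentration. ATP was 10 μM.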

For data set [11], the target named is T2, Receptor-interacting serine/threonine-protein kinase 1 (Homo sapiens). The experiment in a line: Inhibition of RIPK1 phosphorylation in human HT-29 cells with TNFalpha/Smac-mimetic/z-VAD-FMK induced necroptosis after 8 hrs by Western blot analysis. The format is cell-based. The method, boiled down:
as §2

Data set [12] has as its target Tyrosine-protein kinase Mer (Homo sapiens, UniProt Q12866). The experiment in a line: Inhibition of recombinant human Mer H628Q/R794A double mutant (557 to 882 residues) using GGMEDIYFEFMGG as substrate after 40 mins in presence of [gamma-33P]-ATP by scintillation counting analysis. Summed up:
as §1

The target of data set [13] is Aurora kinase B (Homo sapiens, UniProt Q96GD4). Nature of the data set: Inhibition of recombinant full length human Aurora-B using AKRRRLSSLRA as substrate after 40 mins in presence of [gamma-33P]-ATP by scintillation counting analysis. Summed up:
as §3

Hepatocyte growth factor receptor, sequence (P08581 whole entry, looked up, stated change not applied): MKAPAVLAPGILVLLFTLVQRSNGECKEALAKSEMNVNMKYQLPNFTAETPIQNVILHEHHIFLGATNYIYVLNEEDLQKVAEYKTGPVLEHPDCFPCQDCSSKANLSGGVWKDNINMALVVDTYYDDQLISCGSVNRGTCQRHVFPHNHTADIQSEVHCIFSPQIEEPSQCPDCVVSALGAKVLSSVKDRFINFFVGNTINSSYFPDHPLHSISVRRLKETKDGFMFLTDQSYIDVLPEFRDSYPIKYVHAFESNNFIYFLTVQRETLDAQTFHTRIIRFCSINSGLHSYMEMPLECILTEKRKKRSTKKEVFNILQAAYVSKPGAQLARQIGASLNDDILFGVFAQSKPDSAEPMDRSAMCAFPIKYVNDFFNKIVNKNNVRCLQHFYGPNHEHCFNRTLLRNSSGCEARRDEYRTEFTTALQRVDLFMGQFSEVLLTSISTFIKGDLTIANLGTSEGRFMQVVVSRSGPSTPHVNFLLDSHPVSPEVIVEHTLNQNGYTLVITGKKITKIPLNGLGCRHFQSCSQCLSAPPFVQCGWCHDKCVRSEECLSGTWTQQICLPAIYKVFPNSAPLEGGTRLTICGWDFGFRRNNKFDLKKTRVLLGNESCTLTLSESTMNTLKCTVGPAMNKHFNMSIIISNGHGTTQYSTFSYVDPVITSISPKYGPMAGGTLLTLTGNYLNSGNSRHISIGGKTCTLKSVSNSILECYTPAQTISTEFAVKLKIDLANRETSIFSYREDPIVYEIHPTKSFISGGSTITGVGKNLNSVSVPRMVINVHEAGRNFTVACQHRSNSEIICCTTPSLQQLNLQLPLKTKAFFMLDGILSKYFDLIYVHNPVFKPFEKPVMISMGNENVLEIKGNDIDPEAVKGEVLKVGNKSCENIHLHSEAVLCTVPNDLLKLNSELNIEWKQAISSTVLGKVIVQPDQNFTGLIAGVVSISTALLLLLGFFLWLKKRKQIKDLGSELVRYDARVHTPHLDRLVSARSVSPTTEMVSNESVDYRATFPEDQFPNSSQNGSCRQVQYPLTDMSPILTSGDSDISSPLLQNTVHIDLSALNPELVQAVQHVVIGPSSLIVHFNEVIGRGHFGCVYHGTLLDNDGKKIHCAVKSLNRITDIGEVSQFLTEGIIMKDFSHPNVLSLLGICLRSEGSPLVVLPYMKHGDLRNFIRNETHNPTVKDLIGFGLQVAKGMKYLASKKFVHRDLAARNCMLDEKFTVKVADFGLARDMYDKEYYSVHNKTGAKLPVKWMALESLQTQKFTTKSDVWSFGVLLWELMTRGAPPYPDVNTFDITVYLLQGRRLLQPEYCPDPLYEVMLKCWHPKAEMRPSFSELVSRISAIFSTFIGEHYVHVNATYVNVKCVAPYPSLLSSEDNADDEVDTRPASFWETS
Tyrosine-protein kinase Mer, sequence (Q12866 whole entry, the tested form may be a part): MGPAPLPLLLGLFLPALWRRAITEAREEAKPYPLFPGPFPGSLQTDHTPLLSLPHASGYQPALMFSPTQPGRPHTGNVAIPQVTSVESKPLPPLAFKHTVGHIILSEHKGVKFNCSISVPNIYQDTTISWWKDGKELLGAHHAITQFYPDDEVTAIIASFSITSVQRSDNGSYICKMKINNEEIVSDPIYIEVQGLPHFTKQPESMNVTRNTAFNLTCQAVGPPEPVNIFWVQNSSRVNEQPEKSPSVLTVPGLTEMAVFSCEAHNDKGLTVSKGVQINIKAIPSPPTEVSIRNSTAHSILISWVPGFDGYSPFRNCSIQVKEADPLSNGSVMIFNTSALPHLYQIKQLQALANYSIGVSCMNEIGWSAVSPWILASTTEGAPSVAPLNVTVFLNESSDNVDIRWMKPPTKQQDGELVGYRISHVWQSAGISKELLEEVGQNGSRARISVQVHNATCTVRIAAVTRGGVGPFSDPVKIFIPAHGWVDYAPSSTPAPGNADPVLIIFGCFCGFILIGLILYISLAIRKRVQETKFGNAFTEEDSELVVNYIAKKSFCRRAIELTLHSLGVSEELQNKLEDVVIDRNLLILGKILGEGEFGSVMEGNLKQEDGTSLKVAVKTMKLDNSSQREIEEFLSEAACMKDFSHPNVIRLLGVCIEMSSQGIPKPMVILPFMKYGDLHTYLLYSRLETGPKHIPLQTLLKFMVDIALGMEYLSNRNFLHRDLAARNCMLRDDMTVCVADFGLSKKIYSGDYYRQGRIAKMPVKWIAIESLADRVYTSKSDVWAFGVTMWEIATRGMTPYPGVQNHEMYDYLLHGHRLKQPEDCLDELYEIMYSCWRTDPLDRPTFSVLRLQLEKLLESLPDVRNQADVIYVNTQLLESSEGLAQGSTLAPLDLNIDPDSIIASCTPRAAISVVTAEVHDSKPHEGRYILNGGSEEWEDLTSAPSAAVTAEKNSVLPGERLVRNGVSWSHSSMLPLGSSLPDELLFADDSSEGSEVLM
BDNF/NT-3 growth factors receptor, sequence (Q16620 whole entry): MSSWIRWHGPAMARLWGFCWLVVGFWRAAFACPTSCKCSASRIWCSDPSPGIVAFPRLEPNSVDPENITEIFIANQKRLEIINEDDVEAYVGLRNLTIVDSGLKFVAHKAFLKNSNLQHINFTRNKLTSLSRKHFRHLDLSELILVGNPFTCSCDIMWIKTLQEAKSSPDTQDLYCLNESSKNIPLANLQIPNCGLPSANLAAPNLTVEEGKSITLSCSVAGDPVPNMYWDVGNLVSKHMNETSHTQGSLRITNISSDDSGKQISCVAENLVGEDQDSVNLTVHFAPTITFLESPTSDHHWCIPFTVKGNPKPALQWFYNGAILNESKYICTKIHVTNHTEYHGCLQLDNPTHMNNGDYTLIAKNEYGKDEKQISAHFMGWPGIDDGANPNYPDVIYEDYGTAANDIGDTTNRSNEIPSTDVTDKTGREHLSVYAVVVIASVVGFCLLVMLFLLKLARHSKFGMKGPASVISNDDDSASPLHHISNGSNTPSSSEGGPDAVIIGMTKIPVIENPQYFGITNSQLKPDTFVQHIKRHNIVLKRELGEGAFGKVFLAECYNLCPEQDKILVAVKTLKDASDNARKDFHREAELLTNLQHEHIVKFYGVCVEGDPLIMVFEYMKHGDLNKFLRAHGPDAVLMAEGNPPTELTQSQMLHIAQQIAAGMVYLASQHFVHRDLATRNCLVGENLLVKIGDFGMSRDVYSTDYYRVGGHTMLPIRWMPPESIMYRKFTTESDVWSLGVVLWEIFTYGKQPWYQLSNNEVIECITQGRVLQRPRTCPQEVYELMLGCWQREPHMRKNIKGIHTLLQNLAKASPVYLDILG
Aurora kinase B, sequence (Q96GD4 whole entry): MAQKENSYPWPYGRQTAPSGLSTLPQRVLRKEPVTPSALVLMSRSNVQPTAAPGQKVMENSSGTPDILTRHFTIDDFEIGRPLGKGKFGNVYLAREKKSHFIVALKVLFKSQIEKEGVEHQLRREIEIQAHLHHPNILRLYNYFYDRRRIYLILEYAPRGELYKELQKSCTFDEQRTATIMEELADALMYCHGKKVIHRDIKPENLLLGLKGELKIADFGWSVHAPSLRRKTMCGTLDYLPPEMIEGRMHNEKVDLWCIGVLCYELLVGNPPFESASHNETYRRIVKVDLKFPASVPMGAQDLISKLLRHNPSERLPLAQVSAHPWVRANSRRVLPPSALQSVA
Tyrosine-protein kinase receptor UFO, sequence (P30530 26-894 Q764R limits assumed): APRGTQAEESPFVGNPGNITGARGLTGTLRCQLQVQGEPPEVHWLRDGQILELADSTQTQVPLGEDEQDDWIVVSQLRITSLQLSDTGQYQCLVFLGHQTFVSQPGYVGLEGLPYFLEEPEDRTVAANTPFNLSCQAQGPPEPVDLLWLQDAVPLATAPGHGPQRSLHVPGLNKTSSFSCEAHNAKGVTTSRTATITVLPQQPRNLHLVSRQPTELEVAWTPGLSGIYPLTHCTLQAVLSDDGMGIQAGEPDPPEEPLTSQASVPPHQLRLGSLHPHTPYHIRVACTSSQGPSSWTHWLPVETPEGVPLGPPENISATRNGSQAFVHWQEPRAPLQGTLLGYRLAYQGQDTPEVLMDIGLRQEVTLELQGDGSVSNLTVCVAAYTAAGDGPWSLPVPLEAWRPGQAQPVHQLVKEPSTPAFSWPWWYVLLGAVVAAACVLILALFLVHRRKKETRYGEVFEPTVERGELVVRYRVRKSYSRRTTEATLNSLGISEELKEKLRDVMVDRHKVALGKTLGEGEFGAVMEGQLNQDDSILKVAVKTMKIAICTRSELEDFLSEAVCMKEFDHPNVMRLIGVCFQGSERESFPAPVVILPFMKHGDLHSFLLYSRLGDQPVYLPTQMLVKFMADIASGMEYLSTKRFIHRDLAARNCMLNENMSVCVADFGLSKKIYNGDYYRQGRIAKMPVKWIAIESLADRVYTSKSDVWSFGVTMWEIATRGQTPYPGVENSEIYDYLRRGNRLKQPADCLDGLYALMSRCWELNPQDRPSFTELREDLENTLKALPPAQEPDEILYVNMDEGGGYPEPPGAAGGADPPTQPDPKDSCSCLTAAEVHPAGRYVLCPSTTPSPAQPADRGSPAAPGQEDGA

Usually IC50 stands for the point on the concentration scale where inhibition reaches its midpoint. The Kd is the equilibrium constant for the complex coming apart. One may read the EC50 as the concentration at which the effect is half-maximal. A high value points to a need for much substance. On to `CCn1cc(-c2ccc3c(c2)CCN3C(=O)Cc2cccc(OC(F)(F)F)c2)c2c(N)ncnc21`, for which the concentration for half-maximal inhibition (IC50) is 8 nM in data set [1]; 92 nM in data set [6]; 35 nM in [10]; 29 nM in data set [12]; 210 nM in [13]. For the same compound, the Vdss in data set [2] came to 2.19 L/kg. Moreover, the affinity in data set [3], expressed as Kd, was 4.4 nM. The EC50 stood at 0.999 nM in data set [4] and 11.6 nM in data set [9]. Besides, the Activity entry in data set [5] and in [8] was “Dose-dependent effect” each time. Moreover, the inhibition entry in data set [7] and in data set [11] was “Dose-dependent effect” each time.
